Laboratory results taken from ChEMBL document CHEMBL3232883, “Triaryl-substituted Schiff bases are high-affinity subtype-selective ligands for the estrogen receptor” (J Med Chem, 2014).
Activity calls are given as the source filed them. The rule behind the calls is not given here.

Key:
[1] = molecular target: T1, Estrogen receptor (Homo sapiens) (UniProt P03372); test: Agonist activity at ERalpha (unknown origin) expressed in human HepG2 cells assessed as transcriptional activation after 24 hrs by ERE-luciferase reporter gene assay relative to 17beta-estradiol; format: cell-based
T1 sequence (whole entry): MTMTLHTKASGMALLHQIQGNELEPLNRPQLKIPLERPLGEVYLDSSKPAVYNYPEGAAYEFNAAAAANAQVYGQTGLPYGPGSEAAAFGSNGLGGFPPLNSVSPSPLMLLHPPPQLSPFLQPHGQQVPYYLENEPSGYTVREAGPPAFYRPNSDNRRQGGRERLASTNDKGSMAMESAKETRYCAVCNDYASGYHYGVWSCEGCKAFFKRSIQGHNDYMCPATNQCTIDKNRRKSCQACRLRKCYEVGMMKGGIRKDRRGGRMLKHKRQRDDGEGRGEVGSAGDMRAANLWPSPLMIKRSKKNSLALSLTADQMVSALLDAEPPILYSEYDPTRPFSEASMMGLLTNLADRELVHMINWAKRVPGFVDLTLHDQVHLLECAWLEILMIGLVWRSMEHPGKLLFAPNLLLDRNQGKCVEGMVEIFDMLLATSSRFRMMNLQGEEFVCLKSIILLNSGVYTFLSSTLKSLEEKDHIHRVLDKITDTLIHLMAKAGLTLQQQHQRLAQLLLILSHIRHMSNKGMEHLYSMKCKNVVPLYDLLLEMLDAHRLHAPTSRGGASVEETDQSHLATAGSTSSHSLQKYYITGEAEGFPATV
In short: (§1)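 HepG2 cells were cotransfected with a 3×ERE-luciferase reporter (10 μg) plus an ERα or ERβ expression vector (1.6 μg) per 10 cm dish. The next day they were replated at 20 000 cells/well in phenol red-free medium with 10% charcoal-dextran-stripped FBS and held overnight. Cells were then dosed over a 12-point range of 10 μM to 100 pM. Luciferase was read after 24 h, with DMSO set as 0% and the top of the E2 curve as 100%.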

Estrogen receptor beta [2] = molecular target: T2, Estrogen receptor beta (Homo sapiens, UniProt Q92731); test: Agonist activity at ERbeta (unknown origin) expressed in human HepG2 cells assessed as transcriptional activation after 24 hrs by ERE-luciferase reporter gene assay relative to 17beta-estradiol; format: cell-based; in short: as §1
T2 sequence (Q92731 whole entry, the tested form may be a part): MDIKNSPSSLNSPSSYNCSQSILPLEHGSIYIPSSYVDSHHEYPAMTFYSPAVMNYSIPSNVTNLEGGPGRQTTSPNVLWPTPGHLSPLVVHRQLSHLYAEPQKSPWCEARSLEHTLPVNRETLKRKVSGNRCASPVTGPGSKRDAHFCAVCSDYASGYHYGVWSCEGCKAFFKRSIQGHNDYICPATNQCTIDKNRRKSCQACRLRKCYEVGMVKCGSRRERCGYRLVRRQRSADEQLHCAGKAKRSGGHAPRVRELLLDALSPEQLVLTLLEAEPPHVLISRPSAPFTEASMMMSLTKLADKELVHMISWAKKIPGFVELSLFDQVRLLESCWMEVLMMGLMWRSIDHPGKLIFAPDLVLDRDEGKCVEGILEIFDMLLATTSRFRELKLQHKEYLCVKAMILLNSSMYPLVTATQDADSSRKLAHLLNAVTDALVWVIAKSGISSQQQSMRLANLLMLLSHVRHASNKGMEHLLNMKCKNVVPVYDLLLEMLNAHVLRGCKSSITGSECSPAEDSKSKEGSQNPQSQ

HepG2 = test: Agonist activity at ERalpha (unknown origin) harboring N-terminal AF1 domain deleted mutant expressed in human HepG2 cells assessed as transcriptional activation after 24 hrs by ERE-luciferase reporter gene assay; format: cell-based
Estrogen receptor beta [3] = molecular target: T2, Estrogen receptor beta; test: Antagonist activity at ERbeta (unknown origin) expressed in human HepG2 cells assessed as inhibition of 17beta-estradiol-induced transcriptional activation after 24 hrs by ERE-luciferase reporter gene assay; format: cell-based
In short: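 ERβ-transfected, steroid-deprived HepG2 cells carrying a 3×ERE-luciferase reporter were co-treated with 10 nM estradiol and test ligand over a range of 10 μM to 100 pM. Luciferase was read after 24 h, with each plate normalized to DMSO (0%) and the maximal E2 response (100%). IC50 and % efficacy were derived from the dose curves.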

Homo sapiens = species: Homo sapiens; test: Selectivity ratio of RBA for human full length ERbeta to RBA for human full-length ERalpha
Estrogen receptor = molecular target: T3, Estrogen receptor (Homo sapiens, UniProt P03372); test: Agonist activity at ERalpha (unknown origin) expressed in human HepG2 cells assessed as transcriptional activation after 24 hrs by ERE-luciferase reporter gene assay; format: cell-based
T3 sequence (P03372 whole entry): T1 sequence (whole entry)
In short: (§2)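 HepG2 cells were grown in DMEM with 10% FBS and transfected with a 3×ERE-luciferase reporter plus an ERα or ERβ expression vector. The next day cells were moved to phenol red-free medium with 10% charcoal-dextran-stripped FBS, plated at 20 000 cells/well and left overnight. Ligand was then added as a 12-point dose curve from 10 μM to 100 pM. Luciferase was read after 24 h, normalized to DMSO as 0% and the top of the E2 curve as 100%.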

[4] = molecular target: T1, Estrogen receptor (Homo sapiens); test: Antagonist activity at ERalpha (unknown origin) expressed in human HepG2 cells assessed as inhibition of transcriptional activation after 24 hrs by ERE-luciferase reporter gene assay relative to 17beta-estradiol; format: cell-based
In short: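 Antagonist mode used HepG2 cells cotransfected with a 3×ERE-luciferase reporter plus an ERα expression vector and steroid-deprived in phenol red-free medium with 10% charcoal-dextran-stripped FBS. Cells received 10 nM estradiol together with increasing compound concentrations across a 10 μM to 100 pM dose curve. Luciferase was measured after 24 h and normalized to DMSO (0%) and the top of the E2 curve (100%).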

[5] = molecular target: T1, Estrogen receptor (Homo sapiens); test: Displacement of [3H]-estradiol from human full-length ERalpha after 18 to 24 hrs by competitive radiometric binding assay relative to estradiol
Estrogen receptor beta [6] = molecular target: T2, Estrogen receptor beta; test: Agonist activity at ERbeta (unknown origin) expressed in human HepG2 cells assessed as transcriptional activation after 24 hrs by ERE-luciferase reporter gene assay; format: cell-based; in short: as §2
Estrogen receptor beta [7] = molecular target: T2, Estrogen receptor beta; test: Displacement of [3H]-estradiol from human full-length ERbeta after 18 to 24 hrs by competitive radiometric binding assay relative to estradiol

- Efficacy [1]: 114%
- Efficacy (Estrogen receptor beta [2]): 19%
- IC50 (Estrogen receptor beta [3]): 180 nM
- Selectivity ratio (Homo sapiens): 2.5
- EC50 (Estrogen receptor): 4 nM
- Efficacy [4]: 123%
- RBA [5]: 15.5%
- EC50 (Estrogen receptor beta [6]): 385 nM
- RBA (Estrogen receptor beta [7]): 38.1%
SMILES: Oc1ccc(/C(=N\c2ccc(Cl)cc2)c2ccc(O)cc2O)cc1
- Activity (HepG2): inactive
